Values joined by “and” are separate entries in the source; they are usually repeats but may differ in a detail not shown here. Equal values may be shown once.
Test system: U2OS
Assay: Multiplex assay against U2OS
Type: toxicity, cell-based
Details: human
How it was run: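 Four dyes were applied at seeding to live cells: Hoechst33342, BioTracker Green Microtubule Cytoskeleton Dye, MitoTracker Red and Annexin V Alexa Fluor 680. Imaging after compound addition used a CQ1 microscope at 37°C and 5% CO2. CellPathfinder machine-learning gating then sorted cells into Hoechst high-intensity objects or normal cells, normal cells into healthy, pyknosed or fragmented nuclei, and pyknosed cells into mitotic or apoptotic, with tubulin, mitochondrial-mass and membrane-permeability phenotypes given as per cents of healthy-nucleus cells.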

[1] = 12 h, 1 µM, compound concentration 1 uM
[2] = 12 h, 10 µM, compound concentration 10 uM
[3] = 24 h, 1 µM, compound concentration 1 uM
[4] = 24 h, 10 µM, compound concentration 10 uM
[5] = 48 h, 1 µM, compound concentration 1 uM
[6] = 48 h, 10 µM, compound concentration 10 uM

C=CCN1C[C@H](C(=O)N(CCCN(C)C)C(=O)NCC)C[C@@H]2c3cccc4[nH]cc(c34)C[C@H]21 [CABERGOLINE]
Population Apoptotic (%) [1]: 86% and 57% | Population Fragmented Nuclei (%) [1]: 13% and 9% | Population Healthy Nuclei (%) [1]: 72% and 84% | Population Hoechst High Intensity Objects (%) [1]: 2% and 3% | Population Membrane Permeable-Phenotype (%) [1]: 3% and 8% | Population Mitochondria Different-Phenotype (%) [1]: 1% and 4% | Population Normal (%) [1]: 97% and 96% | Population Pyknosed Nuclei (%) [1]: 13% and 5% | Population Tubulin-Different-Phenotype (%) [1]: 1% and 5% | Total Cell Count [1]: 228 and 129 | Population Apoptotic (%) [2]: 69% and 64% | Population Fragmented Nuclei (%) [2]: 35% and 17% | Population Healthy Nuclei (%) [2]: 52% and 70% | Population Hoechst High Intensity Objects (%) [2]: 3% and 2% | Population Membrane Permeable-Phenotype (%) [2]: 15% and 13% | Population Mitochondria Different-Phenotype (%) [2]: 9% and 21% | Population Mitotic Cells (%) [2]: 30% and 35% | Population Normal (%) [2]: 96% and 97% | Population Pyknosed Nuclei (%) [2]: 11% and 12% | Population Tubulin-Different-Phenotype (%) [2]: 11% and 9% | Total Cell Count [2]: 228 and 143 | Population Apoptotic (%) [3]: 82% and 64% | Population Fragmented Nuclei (%) [3]: 15% and 7% | Population Healthy Nuclei (%) [3]: 74% and 83% | Population Hoechst High Intensity Objects (%) [3]: 3% and 1% | Population Membrane Permeable-Phenotype (%) [3]: 1% and 9% | Population Mitochondria Different-Phenotype (%) [3]: 1% and 4% | Population Mitotic Cells (%) [3]: 17% and 35% | Population Normal (%) [3]: 96% and 98% | Population Pyknosed Nuclei (%) [3]: 10% and 8% | Population Tubulin-Different-Phenotype (%) [3]: 0% and 6% | Total Cell Count [3]: 295 and 162 | Population Apoptotic (%) [4]: 65% and 88% | Population Fragmented Nuclei (%) [4]: 33% and 14% | Population Healthy Nuclei (%) [4]: 54% and 75% | Population Hoechst High Intensity Objects (%) [4]: 3% and 2% | Population Membrane Permeable-Phenotype (%) [4]: 10% and 13% | Population Mitochondria Different-Phenotype (%) [4]: 5% and 12% | Population Normal (%) [4]: 96% and 97% | Population Pyknosed Nuclei (%) [4]: 11% and 10% | Population Tubulin-Different-Phenotype (%) [4]: 4% and 10% | Total Cell Count [4]: 228 and 165 | Population Apoptotic (%) [5]: 88% and 93% | Population Fragmented Nuclei (%) [5]: 13% | Population Healthy Nuclei (%) [5]: 77% and 73% | Population Hoechst High Intensity Objects (%) [5]: 2% and 3% | Population Membrane Permeable-Phenotype (%) [5]: 5% and 4% | Population Mitochondria Different-Phenotype (%) [5]: 1% and 4% | Population Mitotic Cells (%) [5]: 11% and 6% | Population Normal (%) [5]: 97% and 96% | Population Pyknosed Nuclei (%) [5]: 8% and 13% | Population Tubulin-Different-Phenotype (%) [5]: 3% | Total Cell Count [5]: 405 and 221 | Population Apoptotic (%) [6]: 86% and 87% | Population Fragmented Nuclei (%) [6]: 30% and 13% | Population Healthy Nuclei (%) [6]: 57% and 66% | Population Hoechst High Intensity Objects (%) [6]: 3% and 4% | Population Membrane Permeable-Phenotype (%) [6]: 7% and 9% | Population Mitochondria Different-Phenotype (%) [6]: 1% and 9% | Population Mitotic Cells (%) [6]: 13% and 12% | Population Normal (%) [6]: 96% and 95% | Population Pyknosed Nuclei (%) [6]: 12% and 20% | Population Tubulin-Different-Phenotype (%) [6]: 3% and 5% | Total Cell Count [6]: 303 and 206

O=C(Nc1c[nH]nc1-c1nc2cc(CN3CCOCC3)ccc2[nH]1)NC1CC1 [AT-9283]
Population Apoptotic (%) [1]: 27.91% and 52.63% | Population Fragmented Nuclei (%) [1]: 2.75% and 2.61% | Population Healthy Nuclei (%) [1]: 85.4% and 84.97% | Population Hoechst High Intensity Objects (%) [1]: 0% | Population Membrane Permeable-Phenotype (%) [1]: 0.65% and 3.85% | Population Mitochondria Different-Phenotype (%) [1]: 0.32% and 9.23% | Population Mitotic Cells (%) [1]: 72.09% and 47.37% | Population Normal (%) [1]: 100% | Population Pyknosed Nuclei (%) [1]: 11.85% and 12.42% | Population Tubulin-Different-Phenotype (%) [1]: 1.29% and 0% | Total Cell Count [1]: 363 and 153 | Population Apoptotic (%) [2]: 43% and 36.73% | Population Fragmented Nuclei (%) [2]: 6.56% and 13.38% | Population Healthy Nuclei (%) [2]: 60.66% and 52.11% | Population Hoechst High Intensity Objects (%) [2]: 0% and 0.7% | Population Membrane Permeable-Phenotype (%) [2]: 1.62% and 5.41% | Population Mitochondria Different-Phenotype (%) [2]: 0% and 14.86% | Population Mitotic Cells (%) [2]: 57% and 63.27% | Population Normal (%) [2]: 100% and 99.3% | Population Pyknosed Nuclei (%) [2]: 32.79% and 34.51% | Population Tubulin-Different-Phenotype (%) [2]: 2.16% and 2.7% | Total Cell Count [2]: 305 and 143 | Population Apoptotic (%) [3]: 38.27% and 55.56% | Population Fragmented Nuclei (%) [3]: 5.31% and 3.57% | Population Healthy Nuclei (%) [3]: 73.21% and 75% | Population Hoechst High Intensity Objects (%) [3]: 0% | Population Membrane Permeable-Phenotype (%) [3]: 0.72% and 3.17% | Population Mitochondria Different-Phenotype (%) [3]: 0% and 7.94% | Population Mitotic Cells (%) [3]: 61.73% and 44.44% | Population Normal (%) [3]: 100% | Population Pyknosed Nuclei (%) [3]: 21.49% and 21.43% | Population Tubulin-Different-Phenotype (%) [3]: 1.81% and 0% | Total Cell Count [3]: 377 and 168 | Population Apoptotic (%) [4]: 50.29% and 58.51% | Population Fragmented Nuclei (%) [4]: 11.38% and 13.89% | Population Healthy Nuclei (%) [4]: 28.28% and 20.83% | Population Hoechst High Intensity Objects (%) [4]: 0.34% and 1.37% | Population Membrane Permeable-Phenotype (%) [4]: 4.88% and 10% | Population Mitochondria Different-Phenotype (%) [4]: 0% and 10% | Population Mitotic Cells (%) [4]: 49.71% and 41.49% | Population Normal (%) [4]: 99.66% and 98.63% | Population Pyknosed Nuclei (%) [4]: 60.34% and 65.28% | Population Tubulin-Different-Phenotype (%) [4]: 10.98% and 3.33% | Total Cell Count [4]: 291 and 146 | Population Apoptotic (%) [5]: 55.84% and 65.43% | Population Fragmented Nuclei (%) [5]: 5.53% and 3.43% | Population Healthy Nuclei (%) [5]: 57.45% and 50.29% | Population Hoechst High Intensity Objects (%) [5]: 0.24% and 0.57% | Population Membrane Permeable-Phenotype (%) [5]: 4.6% and 11.36% | Population Mitotic Cells (%) [5]: 44.16% and 34.57% | Population Normal (%) [5]: 99.76% and 99.43% | Population Pyknosed Nuclei (%) [5]: 37.02% and 46.29% | Population Tubulin-Different-Phenotype (%) [5]: 11.3% and 13.64% | Total Cell Count [5]: 417 and 176 | Population Apoptotic (%) [6]: 69.51% and 86% | Population Fragmented Nuclei (%) [6]: 9.83% and 10.61% | Population Healthy Nuclei (%) [6]: 14.58% and 13.64% | Population Hoechst High Intensity Objects (%) [6]: 0.34% and 0% | Population Membrane Permeable-Phenotype (%) [6]: 27.91% and 11.11% | Population Mitochondria Different-Phenotype (%) [6]: 0% and 5.56% | Population Mitotic Cells (%) [6]: 30.49% and 14% | Population Normal (%) [6]: 99.66% and 100% | Population Pyknosed Nuclei (%) [6]: 75.59% and 75.76% | Population Tubulin-Different-Phenotype (%) [6]: 58.14% and 50% | Total Cell Count [6]: 296 and 132

CC(C)[C@H](C(=O)Nc1ccc(C(=O)NO)cc1)c1ccccc1 [AR-42]
Population Apoptotic (%) [1]: 27.71% and 34.88% | Population Fragmented Nuclei (%) [1]: 2.59% and 3.95% | Population Healthy Nuclei (%) [1]: 77.88% and 71.75% | Population Hoechst High Intensity Objects (%) [1]: 0% | Population Membrane Permeable-Phenotype (%) [1]: 0.6% and 1.57% | Population Mitochondria Different-Phenotype (%) [1]: 0.3% and 7.87% | Population Mitotic Cells (%) [1]: 72.29% and 65.12% | Population Normal (%) [1]: 100% | Population Pyknosed Nuclei (%) [1]: 19.53% and 24.29% | Population Tubulin-Different-Phenotype (%) [1]: 0.6% and 0% | Total Cell Count [1]: 425 and 177 | Population Apoptotic (%) [2]: 22.08% and 11.11% | Population Fragmented Nuclei (%) [2]: 2.31% and 1.96% | Population Healthy Nuclei (%) [2]: 75.5% and 80.39% | Population Hoechst High Intensity Objects (%) [2]: 0% | Population Membrane Permeable-Phenotype (%) [2]: 0.38% and 3.25% | Population Mitochondria Different-Phenotype (%) [2]: 0% and 2.44% | Population Mitotic Cells (%) [2]: 77.92% and 88.89% | Population Normal (%) [2]: 100% | Population Pyknosed Nuclei (%) [2]: 22.19% and 17.65% | Population Tubulin-Different-Phenotype (%) [2]: 0.76% and 0.81% | Total Cell Count [2]: 347 and 153 | Population Apoptotic (%) [3]: 34.74% and 52.56% | Population Fragmented Nuclei (%) [3]: 5.86% and 12.17% | Population Healthy Nuclei (%) [3]: 51.35% and 46.56% | Population Hoechst High Intensity Objects (%) [3]: 0% | Population Membrane Permeable-Phenotype (%) [3]: 1.75% and 5.68% | Population Mitochondria Different-Phenotype (%) [3]: 0% and 5.68% | Population Mitotic Cells (%) [3]: 65.26% and 47.44% | Population Normal (%) [3]: 100% | Population Pyknosed Nuclei (%) [3]: 42.79% and 41.27% | Population Tubulin-Different-Phenotype (%) [3]: 4.82% and 3.41% | Total Cell Count [3]: 444 and 189 | Population Apoptotic (%) [4]: 38.59% and 30.67% | Population Fragmented Nuclei (%) [4]: 5.97% and 3.36% | Population Healthy Nuclei (%) [4]: 39.1% and 46.31% | Population Hoechst High Intensity Objects (%) [4]: 0% | Population Membrane Permeable-Phenotype (%) [4]: 3.82% and 5.8% | Population Mitochondria Different-Phenotype (%) [4]: 0% and 2.9% | Population Mitotic Cells (%) [4]: 61.41% and 69.33% | Population Normal (%) [4]: 100% | Population Pyknosed Nuclei (%) [4]: 54.93% and 50.34% | Population Tubulin-Different-Phenotype (%) [4]: 6.87% and 8.7% | Total Cell Count [4]: 335 and 149 | Population Apoptotic (%) [5]: 73.08% and 85.05% | Population Fragmented Nuclei (%) [5]: 10.42% and 6.52% | Population Healthy Nuclei (%) [5]: 25.06% and 35.33% | Population Hoechst High Intensity Objects (%) [5]: 0.25% and 0% | Population Membrane Permeable-Phenotype (%) [5]: 14.85% and 23.08% | Population Mitochondria Different-Phenotype (%) [5]: 0% and 10.77% | Population Mitotic Cells (%) [5]: 26.92% and 14.95% | Population Normal (%) [5]: 99.75% and 100% | Population Pyknosed Nuclei (%) [5]: 64.52% and 58.15% | Population Tubulin-Different-Phenotype (%) [5]: 30.69% and 30.77% | Total Cell Count [5]: 404 and 184 | Population Apoptotic (%) [6]: 83.05% and 91.57% | Population Fragmented Nuclei (%) [6]: 2.34% and 3.4% | Population Healthy Nuclei (%) [6]: 38.46% and 40.14% | Population Hoechst High Intensity Objects (%) [6]: 0% and 0.68% | Population Membrane Permeable-Phenotype (%) [6]: 18.26% and 44.07% | Population Mitochondria Different-Phenotype (%) [6]: 0% and 1.69% | Population Mitotic Cells (%) [6]: 16.95% and 8.43% | Population Normal (%) [6]: 100% and 99.32% | Population Pyknosed Nuclei (%) [6]: 59.2% and 56.46% | Population Tubulin-Different-Phenotype (%) [6]: 34.78% and 18.64% | Total Cell Count [6]: 299 and 148

Reference: ChEMBL document CHEMBL5724801, “EUbOPEN Chemogenomics Library - Multiplex” (2024)
